NOD2-RIPK2 inh – inhibitors of human NOD2-RIPK2 interaction; O43353; CHO BLA complementation NOD2-RIPK2, CCF4 ratio; inhibition, % at 4.98 µM; 0.38% of 360,000 active; in the data active = inhibition above about 21%;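 note: 0% = vehicle only and 100% = reference blocker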
Target sequence (O43353 whole entry, looked up): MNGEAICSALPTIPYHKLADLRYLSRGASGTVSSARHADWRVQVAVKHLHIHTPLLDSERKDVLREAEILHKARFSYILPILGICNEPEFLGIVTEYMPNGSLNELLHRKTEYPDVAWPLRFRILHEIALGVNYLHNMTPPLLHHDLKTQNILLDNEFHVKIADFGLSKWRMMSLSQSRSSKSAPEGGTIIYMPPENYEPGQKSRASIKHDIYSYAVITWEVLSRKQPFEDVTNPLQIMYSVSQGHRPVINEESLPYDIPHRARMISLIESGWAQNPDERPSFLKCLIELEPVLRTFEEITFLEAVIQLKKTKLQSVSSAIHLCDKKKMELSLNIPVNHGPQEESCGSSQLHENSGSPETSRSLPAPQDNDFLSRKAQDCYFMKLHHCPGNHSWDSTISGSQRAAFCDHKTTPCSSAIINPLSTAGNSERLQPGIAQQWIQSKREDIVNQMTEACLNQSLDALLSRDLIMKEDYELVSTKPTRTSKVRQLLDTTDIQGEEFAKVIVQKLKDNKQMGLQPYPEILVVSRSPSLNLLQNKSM
UPR CHOP act – apoptotic UPR (CHOP) activation; activation, % at 10 µM; CHO-CHOP luciferase reporter, luminescence; percent of tunicamycin response over DMSO baseline; AID 449763; 0.34% of 330,000 active;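 active = at 10 µM dose, activation of 40% or more, normalized to positive control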;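 note: 100% = tunicamycin at 10 µg/mL and 0% = DMSO alone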
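System: CHO-CHOP luciferase reporter cell line; amount: 500 cells/well; buffer or medium: F12 medium containing 10% fetal bovine serum; incubation: 6 h compound exposure at 37 °C after overnight seeding; measured by: luciferase luminescence after 10 min with Steady-Glo reagent; evaluation: % reporter activation, DMSO baseline versus tunicamycin full activation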
TLR9-MyD88 inh – blocks human TLR9 binding to MyD88; Q9NR96+Q99836; CHO BLA complementation TLR9-MyD88, CCF4 FRET ratio; inhibition, % at 4.98 µM; 0.21% of 340,000 active; AID 504734;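 active = inhibition above the mean over all tested compounds plus 3 SD, cut at about 21% in these data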;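 note: 0% = DMSO only wells and 100% = clavulanate BLA inhibitor control wells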
TLR4-MyD88 BLA – TLR4-MyD88 interaction inhibition in cells | O00206+Q99836 | HeLa CL3-4 TLR4/MyD88 BLA complementation, FRET ratio | inhibition, % at 8.4 µM | 0.18% of 200,000 active; in the data active = inhibition above about 25%;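 note: 0% = vehicle and 100% = reference inhibitor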
UPR XBP1 act – activators of adaptive arm of unfolded protein response (XBP1); activation, % at 20 µM; 0.33% of 330,000 active; CHO-XBP1 luciferase reporter, IRE1-XBP1 UPR activation, luminescence; percent of tunicamycin response, DMSO as zero;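 active = versus positive control, 20 µM dose yields 30% or more activation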;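 note: 100% = tunicamycin at 10 µg/mL and 0% = DMSO only wells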
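Material: IRE1-XBP1 luciferase reporter CHO line / Quantity: one thousand reporter cells per well / Buffer or medium: F12 with 10% serum / Compound: 20 µM single concentration, DMSO 1% / Times: 6 h treatment, 37 °C / Detection: Steady-Glo luciferase glow luminescence, 10 min after reagent addition / Benchmarks: tunicamycin high, DMSO low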
CHOP inh – CHOP inhibition in unfolded protein response; CHO-K1 CHOP-promoter luciferase, tunicamycin-induced, 15-18 h; inhibition, % at 10 µM; 3.8% of 220,000 active; AID 2732;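 active = compounds that reduced the stress-induced luciferase reporter signal by more than about 70% of percent inhibition, limit read from the data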;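 note: 0% = tunicamycin plus vehicle and 100% = wells without tunicamycin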
The depositor's hits bear a star; . = no result shown. Many of the other results were omitted from the sample, so hits are more common in it than they were.

SMILES | NOD2-RIPK2 inh | UPR CHOP act | TLR9-MyD88 inh | TLR4-MyD88 BLA | UPR XBP1 act | CHOP inh
Cc1cccc(C(=O)NCCNc2nc3cc(C)c(C)cc3cc2C)c1 | -1.6 | -0.8 | 4.8 | 3.6 | 0.7 | 76.0*
Cc1nc2ncnn2c(N2CCN(c3cccc(C(F)(F)F)c3)CC2)c1C | 13.2 | 5.6 | -4.9 | -9.1 | 0.7 | 73.0*
COCCNC(=O)c1cccc(Nc2nc(-c3ccccc3)c3cc(Cl)ccc3n2)c1 | -13.7 | 1.0 | 3.3 | 4.3 | 11.7 | 81.7*
CC(C)CC(c1nnnn1CC1CCCO1)N1CCN(c2cccc(Cl)c2)CC1 (stereo not given) | -5.3 | 1.5 | -6.0 | -7.7 | -4.6 | 83.0*
Nc1nc2cc(Cl)c(Br)cc2o1 | -6.8 | . | -4.4 | . | . | .
Cc1cc(Cl)ccc1Oc1nc(-c2ccccc2)ncc1S(C)(=O)=O | 1.8 | -2.2 | -1.9 | -3.5 | -0.1 | 79.1*
O=C(c1cccs1)N1N=C(c2ccccc2)CC1c1ccccc1 (stereo not given) | 4.9 | -0.6 | -5.9 | 7.0 | 3.2 | 77.9*
OC(c1ccc(F)c(F)c1)c1nc(-c2cccc(F)c2)cs1 (stereo not given) | 2.3 | . | . | . | . | .
CC(=O)c1cccc(-c2ccnc3c2CC(C(=O)Nc2cccc(OC(F)(F)F)c2)O3)c1 (stereo not given) | 0.4 | . | . | . | . | .
COc1ccc(NC(=O)C2CCCNC2)cc1OCC(C)C (stereo not given) | -3.9 | -3.3 | 2.6 | 3.5 | -0.4 | 76.7*
O=[N+]([O-])c1cccc(-c2nnc(-c3ccccc3)o2)c1 | -4.5 | 3.9 | -4.8 | 2.6 | 0.9 | 80.1*
Cc1ccc2nc(SCC(=O)Nc3ccc4c(c3)CCC4)[nH]c2c1 | -4.8 | 3.8 | -6.3 | 5.2 | -1.6 | -9.7
Cc1sc2ncnc(NCCc3ccc(S(N)(=O)=O)cc3)c2c1C | -5.6 | 3.0 | -10.7 | -4.9 | 1.1 | 73.3*
COCc1ccc(C(=O)N2CCCC(N(C)CCc3ccccc3)C2)s1 (stereo not given) | -15.5 | . | -2.6 | . | . | .
C=CCN(CC=C)Cc1cc(=O)oc2cc(C)cc(C)c12 | -11.4 | . | . | . | . | .
CCOc1ccc(NC(=O)Cn2cncc2-c2ccc([N+](=O)[O-])cc2)cc1 | -5.9 | . | -3.6 | 0.3 | . | 66.4
Cc1ccc(NC(=O)CCNC(=O)c2ccco2)cc1Cl | 4.2 | 1.0 | 8.7 | . | 0.9 | .
O=C(Cc1csc(Nc2nc(=S)[nH]c3ccccc23)n1)NCc1cccc(Cl)c1 | -5.6 | -0.4 | -7.8 | -2.5 | 16.1 | 80.3*
O=C(CCN1C(=O)C2C3C=CC(C3)C2C1=O)Nc1ccc(F)cc1 (stereo not given) | -4.8 | -5.0 | 6.0 | -5.2 | -0.6 | 86.0*
O=C(CCNC(=O)C1CCN(S(=O)(=O)c2ccccc2)CC1)NCc1cccnc1 | -7.4 | . | 9.7 | . | . | .
O=C(Nc1ccc2c(c1)OCO2)c1csc([C@@H]2C[C@H](O)[C@@H](CO)O2)n1 | 1.1 | . | . | . | . | .
Cc1cccc(C)c1NC(=O)C(c1ccccc1)n1c(=O)c(-c2ccccc2)nc2ccccc21 (stereo not given) | -12.7 | . | . | . | . | .
O=C(Cc1c[nH]c2ccccc12)NCc1ccco1 | -5.5 | -0.8 | -0.1 | 2.6 | -1.5 | 4.0
Cc1ccc(C)c(NS(=O)(=O)c2ccc(NC(=O)CSc3ccc(Cl)cc3)cc2)c1 | 4.0 | 1.0 | 5.8 | 10.8 | 2.0 | 94.3*
CCCn1c(C(=O)OC)cc2c1ccn2-c1ccc(F)cc1 | 4.0 | 2.8 | -3.0 | -16.6 | 2.6 | 71.0*
SMILES | NOD2-RIPK2 inh | UPR CHOP act | TLR9-MyD88 inh | TLR4-MyD88 BLA | UPR XBP1 act | CHOP inh
CCOC(=O)c1[nH]c(Cc2[nH]c(C(=O)OCC)c(C)c2CCC(=O)OC)c(CCC(=O)OC)c1C | -0.3 | -1.1 | -1.2 | -3.7 | -0.6 | 84.8*
O=[N+]([O-])c1ccc(N(CC(O)CN2CCCCC2)S(=O)(=O)c2ccccc2)cc1 (stereo not given) | -2.5 | 1.9 | 6.0 | . | 2.5 | .
Cc1cc(C)n(CCC(=O)N/N=C/c2c(O)ccc3ccccc23)n1 | 7.0 | -0.7 | 3.5 | . | -1.1 | 87.6*
O=C(CSc1cccc[n+]1[O-])Nc1ccccc1C(F)(F)F | -12.3 | 1.0 | 1.6 | . | -0.7 | .
COc1ccc(OCC(=O)O/N=C(\N)Cc2ccc(Cl)cc2Cl)cc1 | -3.3 | -0.5 | 3.6 | -7.4 | -1.7 | 80.5*
CC(C)c1ccc(NC(=O)Nc2nnc([C@H]3C[C@H](O)[C@@H](CO)O3)s2)cc1 | 0.6 | . | . | . | . | .
CN(C)c1cccc(Nc2ccc(-c3ccc(OC(F)(F)F)cc3)cn2)c1 | 2.2 | . | . | . | . | .
O=S1(=O)N=C(Nc2ccc(N3CCOCC3)cc2)c2ccccc21 | -3.0 | 3.4 | -9.2 | 11.9 | 0.7 | 2.5
CCCCCc1cc(=O)oc2c(C(CCN3CCCC(C)C3)c3ccc4c(c3)OCO4)c(OC)cc(OC)c12 (stereo not given) | 5.4 | 16.5 | -3.8 | . | 0.2 | 77.4*
CC(C(=O)NC1CCCC1)n1c(-c2ccccn2)nc2ccccc21 (stereo not given) | -24.5 | . | . | . | . | .
CC(=O)c1c2c3c(c(Br)ccc3n(C)c1=O)C(=O)c1ccccc1-2 | 15.6 | 0.2 | 4.4 | . | 0.4 | .
c1ccc(-c2nnc3ccc(N4CCCC4)nn23)cc1 | -2.2 | 0.4 | 5.2 | -10.8 | 3.6 | -7.3
CC(C)CCNC(=O)c1cc(S(=O)(=O)N2CCC3(CC2)OCCO3)ccc1F | -12.1 | . | -22.0 | . | . | .
CCC(=C(c1ccc(OC)cc1)c1ccc(OC)cc1)c1cn(CC(O)CN(CCO)CCO)c2ccccc12 (stereo not given) | -6.3 | 1.1 | -8.1 | 6.2 | -1.6 | 75.7*
O=C1COc2ccc(C(=O)COC(=O)c3sc4ccccc4c3Cl)cc2N1 | -1.3 | -1.7 | 0.9 | 0.6 | 47.3* | 20.7
COCCCNC(=O)[C@H](Cc1ccccc1)NC(=O)CC[C@H]1O[C@@H](n2ccc(=O)[nH]c2=O)[C@H](O)[C@@H]1O | -3.5 | . | . | . | . | .
CC(C)(C)n1nnnc1C(c1ccc(C(F)(F)F)cc1)N(Cc1ccc(F)cc1)Cc1ccco1 (stereo not given) | 4.0 | 4.6 | -8.4 | -5.9 | 5.4 | 82.4*
CCOC(=O)C(=Cc1ccc(N(C)C)cc1)C(=O)c1ccccc1 | 18.2 | . | . | . | . | .
COc1ccccc1-c1nnc(NC(=O)c2ccc(S(=O)(=O)N(C)C)cc2)o1 | -10.1 | 2.8 | 7.8 | 11.5 | -0.7 | 85.3*
Cc1ccc(C)c(Cn2c(=O)n(CCC(=O)NCc3ccco3)c(=O)c3ccccc32)c1 | -0.7 | -4.2 | -3.2 | -0.7 | -4.3 | 83.0*
O=C(CSc1nnc2ccccn12)Nc1ccc2c(c1)OCO2 | 9.2 | 1.4 | -2.0 | -3.4 | -2.0 | -9.5
COCCNC(=O)Nc1ccc2nc(-c3cccs3)c(-c3cccs3)nc2c1 | 4.0 | 1.9 | 3.8 | -6.9 | 0.4 | 46.6

Screens from PubChem.
